Series [1] is described as follows: Stability of compund in pH 7.5 HEPES buffer at 25 uM in presence of human recombinant N-terminal His6-tagged 15-LOX1 expressed in Escherichia coli BL21(DE3) by UV absorption analysis. The format is physicochemical. The conditions noted are these: pH 7.5, 25 µM. The essentials: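 LA-free control in 25 mM HEPES pH 7.5 at 25 µM compound, run in triplicate. Buffer plus compound was mixed with 10 µL ethanol in place of substrate, then 15-LOX-1 enzyme solution was added. DMSO/buffer served as the vehicle control and buffer replaced enzyme in the blank. Absorbance at 234 nm was monitored over time.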

Series [2] in a line: Stability of compund in pH 7.5 HEPES buffer at 25 uM in presence of substrate linoleic acid by UV absorption analysis. It is filed as physicochemical. The conditions noted are these: pH 7.5, 25 µM. The essentials: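 Enzyme-free control in 25 mM HEPES pH 7.5 at 25 µM compound, run in triplicate, with buffer replacing enzyme. 10 µL of 500 µM linoleic acid stock in ethanol was added; ethanol alone served as the blank, and DMSO/buffer as the vehicle control. Absorbance at 234 nm was monitored over time.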

Series [3] can be described thus: Antioxidant activity assessed as DPPH radical scavenging activity incubated for 15 mins under dark condition by spectrophotometric method. The format is functional. In outline: (§1)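 DPPH radical-scavenging assay run in triplicate in MeOH with 10% DMSO. Compounds were serially diluted 10-fold from a top concentration of 1 mM, or 250 or 500 µM for some, down to 1 nM, with DPPH fixed at 0.1 mM. Incubation was 15 min at ambient temperature, protected from light, with A517 read. The compound-only series was subtracted, data normalized to no-inhibitor absorbance, and EC50 fitted by nonlinear dose–response.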
(In general: DPPH is a stable violet radical that fades when it is reduced.)

Series [4] addresses T1, Polyunsaturated fatty acid lipoxygenase ALOX15 (Homo sapiens, UniProt P16050).
T1 sequence (P16050 whole entry): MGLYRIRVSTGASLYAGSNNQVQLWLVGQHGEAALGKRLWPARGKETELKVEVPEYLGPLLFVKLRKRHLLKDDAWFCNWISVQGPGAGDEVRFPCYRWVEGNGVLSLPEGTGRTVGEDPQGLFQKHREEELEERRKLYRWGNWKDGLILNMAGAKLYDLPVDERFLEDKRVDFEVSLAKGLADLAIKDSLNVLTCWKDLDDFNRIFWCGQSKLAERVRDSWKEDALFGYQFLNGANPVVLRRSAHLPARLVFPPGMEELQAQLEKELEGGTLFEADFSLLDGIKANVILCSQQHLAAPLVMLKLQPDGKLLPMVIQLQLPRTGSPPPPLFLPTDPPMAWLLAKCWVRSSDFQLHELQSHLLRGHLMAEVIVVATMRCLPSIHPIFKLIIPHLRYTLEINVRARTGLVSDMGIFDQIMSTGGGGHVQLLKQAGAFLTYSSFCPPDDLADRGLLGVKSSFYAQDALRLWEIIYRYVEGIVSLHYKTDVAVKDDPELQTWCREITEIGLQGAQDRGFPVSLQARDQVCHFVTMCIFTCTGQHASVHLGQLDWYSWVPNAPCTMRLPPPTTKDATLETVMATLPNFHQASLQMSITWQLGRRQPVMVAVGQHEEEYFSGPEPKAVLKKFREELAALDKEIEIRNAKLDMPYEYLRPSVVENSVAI
The series can be described thus: Inhibition of human recombinant N-terminal His6-tagged 15-LOX1 expressed in Escherichia coli BL21(DE3) using linoleic acid as substrate preincubated for 8 mins followed by substrate addition by UV absorption analysis.

Series [5] in a line: Antioxidant activity assessed as ferric ion reducing activity by measuring Fe2+ levels using Fe2+-TPTZ measured 15 secs for 5 mins by FRAP assay. The format is functional.
Series [6] in a line: Antioxidant activity assessed as DPPH radical scavenging activity at 500 uM incubated for 15 mins under dark condition by spectrophotometric method. It is filed as functional. In outline:
as §1

The nature of series [7]: Antioxidant activity assessed as DPPH radical scavenging activity at 250 uM incubated for 15 mins under dark condition by spectrophotometric method. It is filed as functional. In outline: as §1

Experimental findings from ChEMBL document CHEMBL4393683, “A combinatorial approach for the discovery of drug-like inhibitors of 15-lipoxygenase-1” (Eur J Med Chem, 2019) are described below.

SMILES strings stand for the structures. Calls of active or inactive are those of the source. The rule behind the calls is not given here. Where only a bound is given, the exact number is not on record here.

On to `CCOC(=O)c1[nH]c2cc(Cl)ccc2c1/C=N/NC(=O)C1CCN(C(=O)OC(C)(C)C)CC1`, for which the Stability result in series [1] and in series [2] was “Stable” in each case. The result in series [3] was inactive. Besides, the IC50 in series [4] came to 0.47 µM. The Activity in series [5] was less than 50 µmol/L.
As to `CCOC(=O)c1[nH]c2cc(Cl)ccc2c1/C=N/NC(=O)Cc1cccs1`, the IC50 in series [4] is greater than 10 µM.
With `CCOC(=O)c1[nH]c2cc(Cl)ccc2c1/C=N/NC(=O)COc1ccc(Cl)cc1`, the Stability entry in series [1] and in series [2] was “Stable” throughout. Further, in series [6], the outcome was inactive. Moreover, the Activity in series [5] is less than 50 µmol/L.
Take `CCCCC(=O)N/N=C/c1c(C(=O)OCC)[nH]c2cc(Cl)ccc12`: the IC50 in series [4] was greater than 10 µM.
For `CCOC(=O)c1[nH]c2cc(Cl)ccc2c1/C=N/NC(=O)Cc1ccc(OC)c(OC)c1`, the Stability result in series [1] and in series [2] was “Stable” each time. Further, the outcome in series [7] was inactive. For the same compound, the Activity in series [5] was less than 50 µmol/L.
For `CCOC(=O)c1[nH]c2cc(Cl)ccc2c1/C=N/NC(=O)COc1cccc2ccccc12`, in series [4], the IC50 was greater than 10 µM.
For `CCOC(=O)c1[nH]c2cc(Cl)ccc2c1/C=N/NC(=O)COc1ccc(Cl)cc1Cl`, the Stability entry in series [1] and in series [2] was “Stable” in each case. In addition, the result in series [3] was inactive. Also, the Activity in series [5] was less than 50 µmol/L.
For `CCOC(=O)c1[nH]c2cc(Cl)ccc2c1/C=N/NC(=O)CCc1ccccc1`, the IC50 in series [4] was greater than 10 µM.
As to `CCOC(=O)c1[nH]c2cc(Cl)ccc2c1/C=N/NC(=O)Cc1cccc(O)c1`, the Stability result in series [1] and in series [2] was “Stable” in each case. The result in series [3] was inactive. The IC50 in series [4] came to 1.8 µM. Besides, the Activity in series [5] was less than 50 µmol/L.
Consider `CCOC(=O)c1[nH]c2cc(Cl)ccc2c1C=O`, for which, in series [3], the outcome was inactive. Further, the Activity in series [5] is less than 50 µmol/L.
On to `CCOC(=O)c1[nH]c2cc(Cl)ccc2c1/C=N/NC(=O)CCC(C)C`, for which the IC50 in series [4] was greater than 10 µM.
Consider `CCOC(=O)c1[nH]c2cc(Cl)ccc2c1/C=N/NC(=O)Cc1cccnc1`, for which the Stability result in series [1] and in series [2] was “Stable” in each case. For the same compound, the outcome in series [3] was inactive. Also, in series [5], the Activity was less than 50 µmol/L.
Take `CCOC(=O)c1[nH]c2cc(Cl)ccc2c1/C=N/NC(=O)Cc1ccccc1`: the outcome in series [3] was inactive. Also, in series [4], the IC50 was greater than 10 µM. Besides, the Activity in series [5] is less than 50 µmol/L.
`CCOC(=O)c1[nH]c2cc(Cl)ccc2c1/C=N/NC(=O)CNc1cccc([N+](=O)[O-])c1`: the IC50 in series [4] is greater than 10 µM.
Turning to `CCOC(=O)c1[nH]c2cc(Cl)ccc2c1/C=N/NC(=O)c1cc(C(C)(C)C)nn1Cc1cccc(C)c1`, in series [3], the result was inactive. Besides, the IC50 in series [4] was found to be 4.22 µM. For the same compound, the Activity in series [5] is less than 50 µmol/L.
On to `CCOC(=O)c1[nH]c2cc(Cl)ccc2c1/C=N/NC(=O)CC1CCCC1`, for which, in series [4], the IC50 was greater than 10 µM.
As to `CCOC(=O)c1[nH]c2cc(Cl)ccc2c1/C=N/NC(=O)CSc1nc2ccccc2[nH]1`, the Stability result in series [1] and in series [2] was “Stable” in each case. Also, the outcome in series [3] was inactive. For the same compound, the Activity in series [5] was less than 50 µmol/L.
Take `CCOC(=O)c1[nH]c2cc(Cl)ccc2c1/C=N/NC(=O)COc1ccccc1Cl`: the Stability result in series [1] and in series [2] was “Stable” throughout. The outcome in series [7] was inactive. The Activity in series [5] is less than 50 µmol/L.
As for `CCOC(=O)c1[nH]c2cc(Cl)ccc2c1/C=N/NC(=O)COc1ccccc1`, the outcome in series [6] was inactive. In addition, the IC50 in series [4] is greater than 10 µM. Besides, the Activity in series [5] is less than 50 µmol/L.
For the compound `CCOC(=O)c1[nH]c2cc(Cl)ccc2c1/C=N/NC(=O)[C@H](Cc1ccccc1)NC(=O)OC(C)(C)C`, in series [4], the IC50 is greater than 10 µM.
For the compound `O=C1O[C@H]([C@@H](O)CO)C(O)=C1O` [ASCORBIC ACID], in series [3], the EC50 is 17.2 µM.
Turning to `CCOC(=O)c1[nH]c2cc(Cl)ccc2c1/C=N/NC(=O)COc1ccc([N+](=O)[O-])cc1`, the half-inhibitory concentration (IC50) in series [4] is greater than 10 µM.
The same measure, in the same setting: in the case of `CCOC(=O)c1[nH]c2cc(Cl)ccc2c1/C=N/NC(=O)CCCOc1ccc(Cl)cc1Cl` it was greater than 10 µM.

One may read the IC50 as the point on the concentration scale where inhibition reaches its midpoint. Usually EC50 stands for the concentration needed to bring the measured effect to its halfway point.
